# Experimental data reported in paper PMC5518789 (Journal of bone and mineral research : the official journal …, 2017).
# Entries after “also recorded” stand apart in the source; their conditions may differ.
# B1: RANKL: receptor activator of NF-κB ligand, R&D Systems (protein, UniProt O14788 140-317, looked up)
# Tumor necrosis factor ligand …: IRAEKAMVDGSWLDLAKRSKLEAQPFAHLTINATDIPSGSHKVSLSSWYHDRGWAKISNMTFSNGKLIVNQDGFYYLYANICFRHHETSGDLATEYLQLMVYVTKTSIKIPSSHTLMKGGSTKYWSGNSEFHFYSINVGGFFKLRSGEEISIEVSNPSLLDPDQDATYFGAFKVRDID
# B2: mCSF: culture factor for osteoclast precursors, R&D Systems (protein, UniProt P07141 33-552, looked up)
# Macrophage colony-stimulating …: KEVSEHCSHMIGNGHLKVLQQLIDSQMETSCQIAFEFVDQEQLDDPVCYLKKAFFLVQDIIDETMRFKDNTPNANATERLQELSNNLNSCFTKDYEEQNKACVRTFHETPLQLLEKIKNFFNETKNLLEKDWNIFTKNCNNSFAKCSSRDVVTKPDCNCLYPKATPSSDPASASPHQPPAPSMAPLAGLAWDDSQRTEGSSLLPSELPLRIEDPGSAKQRPPRSTCQTLESTEQPNHGDRLTEDSQPHPSAGGPVPGVEDILESSLGTNWVLEEASGEASEGFLTQEAKFSPSTPVGGSIQAETDRPRALSASPFPKSTEDQKPVDITDRPLTEVNPMRPIGQTQNNTPEKTDGTSTLREDHQEPGSPHIATPNPQRVSNSATPVAQLLLPKSHSWGIVLPLGELEGKRSTRDRRSPAELEGGSASEGAARPVARFNSIPLTDTGHVEQHEGSSDPQIPESVFHLLVPGIILVLLTVGGLLFYKWKWRSHRDPQTLDSSVGRPEDSSLTQDEDRQVELPV
# Tests used:
# [1] = tested on: PTHrP(12-48) polyclonal Ab; experiment: Dot blot with PTHrP; format: binding, chicken; details: nitrocellulose, nondenaturing, 100, 10 and 1 ng, chemiluminescence
# How it was run: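 The peptide panel (test peptide, PTHrP(1-141), PTHrP(1-37), PTH(1-34), IL-8) was spotted at 100, 10 and 1 ng on nitrocellulose without denaturation. The probe was a chicken polyclonal IgY raised against the KLH-conjugated test peptide, depleted of PTHrP(1-37) by negative selection and affinity-purified on a test-peptide column. Detection was by chemiluminescence.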
# PTHrP(1-15)-mAb = experiment: Dot blot with PTHrP; format: binding; details: nitrocellulose, 100, 10 and 1 ng, chemiluminescence
# How it was run: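 The test peptide, PTHrP(1-141), PTHrP(1-37), PTH(1-34) and IL-8 were each spotted at 100, 10 and 1 ng onto nitrocellulose under nondenaturing conditions. Blots were probed with an N-terminal PTHrP(1-15) monoclonal antibody and developed by chemiluminescence.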
# [2] = tested on: PTHR1 (PTHR1-expressing SaOS2 cells); experiment: Competitive cAMP ELISA in SaOS2 cells; format: cell-based, human; details: PTH(1-34) 1 and 10 nM, 10 min, IBMX pretreatment, representative of three independent experiments
# How it was run: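 SaOS2 cells were grown in RPMI 1640 with 10% FBS and antibiotics at 37°C and 5% CO₂, with medium changed every 3 days. Confluent cultures were serum-starved for 6 h, pretreated with IBMX for 15 min, then exposed to ligand for 10 min. Cells were lysed, and cAMP was quantified by a competitive ELISA kit following the manufacturer's protocol.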
# [3] = tested on: PTHR1 (PTHR1-expressing SaOS2 cells); details: cited from earlier work
# [4] = tested on: human OCLs and their precursors (PBMCs); experiment: Internalization assay in human osteoclasts and precursors; format: cell-based
# How it was run: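 Thawed human PBMCs were seeded at 500,000 cells/well on chamber slides in alpha-MEM + 10% FBS with mCSF (25 ng/mL) ± RANKL (50 ng/mL) at 37°C, 5% CO₂. On day 7, test peptide (100 nM) was added with serum for 15, 30, 60 or 90 min. Cells were fixed in 4% paraformaldehyde (4°C, 15 min), permeabilised with 0.02% Triton X-100 and blocked with BlokHen 1:10. They were stained with chicken anti-test-peptide antibody plus DAPI, with a no-primary control, and imaged by fluorescence or confocal microscopy.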
# [5] = tested on: PTHR1 (SaOS2 or any other PTHR1-expressing cell); experiment: PTHR1 antagonism of PTHrP; format: cell-based, human; details: data not shown
# PTHrP(12-48) Ab = experiment: Western blot with PTHrP; format: binding, chicken; details: SDS-PAGE (12%) immunoblot; PTHrP(12-48) 1 mM, 100 µM, 10 µM; two independent series of experiments
# How it was run: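 Peptides and IL-8 were run on 12% SDS-PAGE and transferred to nitrocellulose. Blots were blocked for 30 min in BlokHen (1:10 in water), then washed in PBS with 0.05% Tween-20. They were probed with chicken polyclonal IgY (raised against KLH-conjugated PTHrP(12-48) and PEG-precipitated from egg yolk) or a PTHrP(1-15) monoclonal, then a secondary antibody. Detection was by chemiluminescence. Blots were stripped for 30 min at RT and reprobed for IL-8.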
# [6] = tested on: human OCL precursors and differentiated OCLs (PBMCs); experiment: Cleaved caspase 3; format: cell-based; details: for total cells positive for cleaved caspase-3, controls day 0: OCL precursors, vehicle or mCSF without or with RANKL on day 0, 24 h
# How it was run: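 Frozen human PBMCs were thawed at 37°C and seeded at 500,000 cells/well on chamber slides in alpha-MEM + 10% FBS with mCSF (25 ng/mL) ± RANKL (50 ng/mL) at 37°C, 5% CO₂. Cells were treated 24 h with test peptide (50 nM) or TNFα (200 ng/mL) on day 0 or day 7. They were then fixed, permeabilised and stained with anti-cleaved caspase 3 (Asp175) at 1:400 plus a 1 h secondary, with DAPI nuclei. Positive cells were counted by fluorescence or confocal microscopy.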
# [7] = tested on: mesenchymal lineage cells; experiment: Effect on mesenchymal lineage cells; format: cell-based; details: in vitro or in vivo; data not shown
# [8] = tested on: other resident bone and bone marrow cells; experiment: Uptake in other resident bone and bone marrow cells; format: cell-based; details: in vitro or in vivo; data not shown
# cells (PTHR1-dependent) = details: cited from earlier work
# [9] = tested on: human OCL precursors / OCLs (PBMCs); experiment: Osteoclastogenesis, TRAP+ MNC count; format: cell-based; details: RANKL 50 ng/mL + mCSF 25 ng/mL versus mCSF; day 10; Fig. 3A, p < 0.001
molecule,measurement,setting,value
"IL-8: interleukin 8, control in dot blots",recognition by PTHrP(12-48) Ab,[1],not recognized by either PTHrP Ab
same,recognition by PTHrP(1-15) mAb,PTHrP(1-15)-mAb,not recognized by either PTHrP Ab
"PTH(1-34): activates cAMP production via PTHR1, used as a positive control (SVSEIQLMHNLGKHLNSMERVEWLRKKLQDVHNF; Parathyroid hormone; UniProt P01270 32-65, looked up, fragment)",cAMP production (positive control),[2],stimulated cAMP production; also recorded: stimulated the expected increase in cAMP
same,activation of cAMP production via PTHR1 (literature),[3]; 50 nM,activates cAMP production via PTHR1
PTHrP(1-36): PTHR1 ligand to which SaOS2 cells respond [reference compound],internalization into day 7 cells,"[4]; PTHrP(1-36), similar treatment (Supplemental Fig. 2)",no internalization
same,SaOS2 response / activation of Gαs,"[3]; SaOS2 cells, 36 (response), 42 (Gαs)",trigger the activation of Gαs
PTHrP(1-37): N-terminal peptide used in dot blots and ELISA,recognition by PTHrP(1-15) mAb,PTHrP(1-15)-mAb,recognized an antigen present in full-length PTHrP(1-141) as well as PTHrP(1-37)
"PTHrP(1-141): full-length recombinant PTHrP, gift of Dr. T.J. Martin",recognition by PTHrP(12-48) Ab,[1],but not PTHrP(1-141)
same,recognition by PTHrP(1-15) mAb,PTHrP(1-15)-mAb,recognized an antigen present in full-length PTHrP(1-141)
"PTHrP(12-48): unique peptide fragment of parathyroid hormone-related protein (PTHrP); New England Peptides Inc. (GKSIQDLRRRFFLHHLIAEIHTAEIRATSEVSPNSKP; Parathyroid hormone-related protein; UniProt P12272 48-84, looked up, fragment)",antagonist or partial antagonist action at PTHR1,[5]; SaOS2 or any other PTHR1-expressing cell,unable to show any significant antagonist or partial antagonist actions
same,antagonism of PTHrP(1-36) agonist activity at PTHR1,[5],nor does PTHrP(12-48) antagonize agonist activity of PTHrP(1-36) at the PTHR1
same,recognition by PTHrP(1-15) mAb,PTHrP(1-15)-mAb,but not PTHrP(12-48)
same,recognition by PTHrP(12-48) Ab,PTHrP(12-48) Ab,specifically recognized the 4-kDa PTHrP(12-48); also recorded: specifically recognized by PTHrP(12-48) Ab
same,time to internalization into primary human OCLs and their precursors,"[4]; 100 nM, day 7 cells, immunofluorescence",≤ 60 min
same,internalization into OCLs,"[4]; 100 nM, in presence of serum, day 7 cells, mCSF (25 ng/mL)+RANKL (50 ng/mL), 15, 30, 60 and 90 min, immunofluorescence, three independent experiments",observed in OCLs 60 min after the addition
same,internalization into mononuclear cells (precursors),"[4]; 100 nM, mCSF alone, Fig. 2H panel iv, immunofluorescence",observed in mononuclear cells cultured in the presence of mCSF alone
same,"cleaved caspase 3-positive cells, day 7","[6]; 50 nM, 24 h, cells cultured for 7 days, Fig. 4C, D, p < 0.05",significantly increased the number of cleaved caspase 3-positive cells
same,cleaved caspase 3 increase compared with TNFα,"[6]; PTHrP(12-48) 50 nM versus TNFα 200 ng/ml, 24 h",comparable to the effects observed following treatment with TNFα
same,effect on mesenchymal lineage cells,[7],unable to show an effect of PTHrP(12-48) on mesenchymal lineage cells
same,uptake in other resident bone and bone marrow cells,[8],unable to show an effect of PTHrP(12-48) on mesenchymal lineage cells or observe any apparent uptake in other resident bone and bone marrow cells
"PTHrP(67-93): PTHrP fragment shown to translocate into cells (YLTQETNKVETYKEQPLKTPGKKKKGK; Parathyroid hormone-related protein; UniProt P12272 103-129, looked up, fragment)",translocation into cells,cells (PTHR1-dependent),translocate into cells in a PTHR1-dependent fashion
"PTHrP(94-108): PTHrP fragment shown to translocate into cells (PGKRKEQEKKKRRTR; Parathyroid hormone-related protein; UniProt P12272 130-144, looked up, fragment)",translocation into cells,cells (PTHR1-dependent),translocate into cells in a PTHR1-dependent fashion
B1,"number of TRAP+ MNCs, effect of RANKL",[9],significantly increased the number of TRAP+ MNCs
same,"total cells positive for cleaved caspase-3, controls day 0",[6],less than 25%
B2,"total cells positive for cleaved caspase-3, controls day 0",[6],less than 25%
